The source of these data is ChEMBL document CHEMBL4229344 (Eur J Med Chem, 2018).

Series [1] has as its target Serine/threonine-protein kinase Nek4 (Homo sapiens) (UniProt P51957). Kind of series: Binding affinity to wild-type human full length NEK4 (M1 to F841 residues) expressed in mammalian expression system assessed as residual binding level at 1 uM by Kinomescan method relative to control. The essentials: (§1)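 Single-concentration KINOMEscan (DiscoverX) binding screen at 1 μM against a panel of 468 purified kinases and mutants. The read-out is binding relative to control.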

In series [2] the target is Phosphatidylinositol 4,5-bisphosphate 3-kinase catalytic subunit beta isoform (Homo sapiens) (UniProt P42338). In words: Binding affinity to wild-type human partial length PIK3CB (P118 to S1070 residues) expressed in mammalian expression system assessed as residual binding level at 1 uM by Kinomescan method relative to control.
Series [3] concerns the target Ribosomal protein S6 kinase alpha-6 (Homo sapiens) (UniProt Q9UK32). In words: Binding affinity to wild-type human partial length N-terminal RSK4 kinase domain 1 (M1 to E397 residues) expressed in mammalian expression system assessed as residual binding level at 1 uM by Kinomescan method relative to control.
A short description of series [4]: MRT (0 to t) in Sprague-Dawley rat at 10 mg/kg, po. The class given is ADME, organism-based. Conditions: in vivo.
Series [5] addresses Tyrosine-protein kinase Mer (Homo sapiens) (UniProt Q12866). Kind of series: Binding affinity to wild-type human partial length MERTK (R557 to L884 residues) expressed in bacterial expression system assessed as residual binding level at 1 uM by Kinomescan method relative to control.
The target of series [6] is Serine/threonine-protein kinase Nek6 (Homo sapiens) (UniProt Q9HC98). Kind of series: Binding affinity to wild-type human full length NEK6 (M8 to T313 residues) expressed in bacterial expression system assessed as residual binding level at 1 uM by Kinomescan method relative to control. The essentials:
as §1

Series [7] concerns the target Mitogen-activated protein kinase 11 (Homo sapiens) (UniProt Q15759). In words: Binding affinity to wild-type human full length p38-beta (M1 to Q364 residues) expressed in bacterial expression system assessed as residual binding level at 1 uM by Kinomescan method relative to control. The essentials:
as §1

In series [8] the target is Activin receptor type-1-like (Homo sapiens) (UniProt P37023). In words: Binding affinity to wild-type human ACVRL1 (L164 to Q503 residues) expressed in bacterial expression system assessed as residual binding level at 1 uM by Kinomescan method relative to control. The essentials: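 Single-concentration (1 μM) competition-binding screen run by KINOMEscan against a panel of 468 purified kinases and mutants. The read-out is the relative binding activity of the test compound to each kinase.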

Series [9] has as its target Serine/threonine-protein kinase D2 (Homo sapiens) (UniProt Q9BZL6). Kind of series: Binding affinity to wild-type human partial length PRKD2 (A519 to E838 residues) expressed in bacterial expression system assessed as residual binding level at 1 uM by Kinomescan method relative to control.
Series [10] concerns the target Interferon-induced, double-stranded RNA-activated protein kinase (Homo sapiens) (UniProt P19525). Kind of series: Binding affinity to wild-type human partial length PRKR (F247 to C551 residues) expressed in bacterial expression system assessed as residual binding level at 1 uM by Kinomescan method relative to control.
Series [11] deals with Ephrin type-A receptor 4 (Homo sapiens) (UniProt P54764). Kind of series: Binding affinity to wild-type human partial length EPHA4 (T601 to R897 residues) expressed in bacterial expression system assessed as residual binding level at 1 uM by Kinomescan method relative to control. The method, boiled down:
(§2)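 Kinome-wide competition binding screen against a panel of 468 purified kinases/mutants, with the test compound at a single concentration of 1 μM. Read-out is the relative binding activity of each kinase in the presence of compound.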

Series [12] addresses Serine/threonine-protein kinase PLK4 (Homo sapiens) (UniProt O00444). Kind of series: Binding affinity to wild-type human partial length PLK4 (M1 to S273 residues) expressed in mammalian expression system assessed as residual binding level at 1 uM by Kinomescan method relative to control.
The nature of series [13]: Tmax in Sprague-Dawley rat at 10 mg/kg, po. Conditions: in vivo. The series is classed as ADME, organism-based. The essentials: (§3)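 Male Sprague-Dawley rats, 6–8 weeks old and fasted overnight, dosed IV at 1 mg/kg or PO at 10 mg/kg. Formulation was 5% DMSO/40% PEG400/55% saline (1 mg/mL). Jugular blood collected on heparin from 1 min to 8 h (IV) or 5 min to 24 h (PO). Plasma separated by centrifugation at 2–8 °C and stored at −80 °C.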

For series [14], the system named is Epidermal growth factor receptor (Homo sapiens), P00533 [L858R]. In words: Binding affinity to human partial length EGFR L858R mutant (R669 to V1011 residues) expressed in bacterial expression system assessed as residual binding level at 1 uM by Kinomescan method relative to control. The essentials: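 Kinome-wide single-concentration binding screen (KINOMEscan) at 1 μM against a panel of 468 purified kinases and mutants. Read-out is relative binding of each kinase compared with control. Selectivity across the panel was summarised as an S(10) score.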

The nature of series [15]: Apparent clearance in Sprague-Dawley rat at 10 mg/kg, po. The class given is ADME, organism-based. The following applies: in vivo, read-out: CL(app) (converted).
The target of series [16] is Serine/threonine-protein kinase PLK2 (Homo sapiens) (UniProt Q9NYY3). In words: Binding affinity to wild-type human partial length PLK2 (H58 to F354 residues) expressed in mammalian expression system assessed as residual binding level at 1 uM by Kinomescan method relative to control. The essentials:
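KINOMEscan competition binding against a panel of 468 purified kinases/mutants, compound tested at 1 μM; readout is relative binding activity versus control.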

In series [17] the target is Mitogen-activated protein kinase kinase kinase 5 (Homo sapiens) (UniProt Q99683). Kind of series: Binding affinity to wild-type human partial length ASK1 (E648 to S964 residues) expressed in bacterial expression system assessed as residual binding level at 1 uM by Kinomescan method relative to control. The essentials:
as §1

For series [18], the target named is Serine/threonine-protein kinase pim-1 (Homo sapiens) (UniProt P11309). In words: Binding affinity to wild-type human partial length PIM1 (A15 to K313 residues) expressed in bacterial expression system assessed as residual binding level at 1 uM by Kinomescan method relative to control.
For series [19], the target named is Fibroblast growth factor receptor 1 (Homo sapiens) (UniProt P11362). In words: Binding affinity to wild-type human partial length FGFR1 (P357 to V669 residues) expressed in bacterial expression system assessed as residual binding level at 1 uM by Kinomescan method relative to control.
In series [20] the target is Discoidin domain-containing receptor 2 (Homo sapiens) (UniProt Q16832). Kind of series: Binding affinity to wild-type human partial length DDR2 (V555 to E855 residues) expressed in mammalian expression system assessed as residual binding level at 1 uM by Kinomescan method relative to control. The essentials: as §2
For series [21], the target named is Mitogen-activated protein kinase kinase kinase 19 (Homo sapiens) (UniProt Q56UN5). Kind of series: Binding affinity to wild-type human partial length YSK4 (T1019 to H1328 residues) expressed in mammalian expression system assessed as residual binding level at 1 uM by Kinomescan method relative to control.
Series [22] can be described thus: Cmax in Sprague-Dawley rat at 1 mg/kg, iv. The series is classed as ADME, organism-based. More on the design: dose 1 mg/kg, route intravenous. The following applies: in vivo. The method, boiled down: as §3

As for `Cc1ccc(NC(=O)c2ccc(CN(CCN(C)C)C(=O)c3cccnc3)cc2)cc1Nc1nccc(-c2cccnc2)n1`, the Activity in series [1] came to 100%; in series [2], 100%; in series [3], 100%; in series [5] it was 100%; in series [6] it was 90%; in [7], 100%. In addition, the Activity in [8] amounted to 100%; in series [9], 93%; in series [10], 100%; in [11], 94%; in [12], 88%; in series [14], 100%. The Activity in series [16] came to 87%; in series [17] it was 100%; in series [18], 98%; in [19], 98%; in series [20], 33%; in series [21], 96%. Also, the MRT last in series [4] came out at 3.33 h. For the same compound, the Tmax in series [13] is 1.5 h. For the same compound, the CL/F in [15] is 1450 mL/min/kg. The highest level in series [22] (Cmax) was 4590 ng/mL.

In general, MRT last refers to a mean duration of stay, worked out from the concentration-time curve. The Tmax is the time at which the peak concentration occurs. By Cmax is commonly meant the maximum level reached in the sampled fluid or tissue.
